Among the data in ChEMBL document CHEMBL1140204, “Discovery of boronic acids as novel and potent inhibitors of fatty acid amide hydrolase” (J Med Chem, 2008) are inhibition, IC50 and Activity values, retold here.

The target of test [1] is T1, Monoglyceride lipase (Homo sapiens) (UniProt Q99685).
T1 sequence (whole entry): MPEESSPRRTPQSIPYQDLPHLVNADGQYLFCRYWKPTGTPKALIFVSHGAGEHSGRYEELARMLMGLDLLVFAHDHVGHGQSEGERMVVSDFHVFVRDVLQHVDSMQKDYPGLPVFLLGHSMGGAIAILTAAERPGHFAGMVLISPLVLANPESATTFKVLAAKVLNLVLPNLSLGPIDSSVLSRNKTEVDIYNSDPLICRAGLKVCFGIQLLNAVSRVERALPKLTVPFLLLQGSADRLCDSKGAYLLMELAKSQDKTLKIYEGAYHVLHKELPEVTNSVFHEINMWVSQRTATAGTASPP
As to the kind of experiment: Inhibition of human recombinant MGL at 100 uM. A digest of the protocol: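 Human recombinant MGL as enzyme source with 2-AG as substrate. Single-concentration screen at 100 µM, expressed as percent inhibition. Mean of two independent experiments, each performed in duplicate.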

Test [2] deals with T2, Fatty-acid amide hydrolase 1 (Rattus norvegicus, UniProt P97612).
T2 sequence (P97612 whole entry): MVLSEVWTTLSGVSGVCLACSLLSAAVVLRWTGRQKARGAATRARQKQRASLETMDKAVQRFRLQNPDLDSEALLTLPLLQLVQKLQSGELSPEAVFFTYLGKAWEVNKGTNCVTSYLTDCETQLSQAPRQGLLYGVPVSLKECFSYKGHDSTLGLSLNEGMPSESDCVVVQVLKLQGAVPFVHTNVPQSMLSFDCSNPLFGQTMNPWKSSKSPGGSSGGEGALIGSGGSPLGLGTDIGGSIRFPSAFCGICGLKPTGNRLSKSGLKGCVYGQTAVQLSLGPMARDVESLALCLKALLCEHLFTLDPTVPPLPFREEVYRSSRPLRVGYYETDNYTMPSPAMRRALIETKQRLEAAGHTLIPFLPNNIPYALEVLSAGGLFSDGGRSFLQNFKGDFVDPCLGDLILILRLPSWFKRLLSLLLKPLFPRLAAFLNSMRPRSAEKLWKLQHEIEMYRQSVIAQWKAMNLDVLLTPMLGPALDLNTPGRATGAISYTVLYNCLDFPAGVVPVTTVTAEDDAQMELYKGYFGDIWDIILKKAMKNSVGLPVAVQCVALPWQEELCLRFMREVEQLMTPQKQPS
Put plainly: Inhibition of Wistar rat brain FAAH assessed as [3H]arachidonoylethanolamide hydrolysis.

Another test has as its target T3, Monoglyceride lipase (Homo sapiens, UniProt Q99685).
T3 sequence (Q99685 whole entry): T1 sequence (whole entry)
Put plainly: Inhibition of human recombinant MGL.

Test [3] addresses T1, Monoglyceride lipase (Homo sapiens). Put plainly: Inhibition of human recombinant MGL assessed as residual enzyme activity at 1 mM.

The source made the active and inactive calls. No cut-off for these calls is given here.

One may read the inhibition as the relative decrease from the control value, in per cent. For the compound `COc1cccc(B(O)O)c1`, in test [1], the inhibition was found to be 7%.
The IC50 is the concentration that gives 50% inhibition. As to `OB(O)c1ccccc1C(F)(F)F`, the inhibition in test [1] came to 20%. Further, in test [2], the IC50 turned out to be 68000 nM.
As to `OB(O)c1ccc(C(F)(F)F)cc1`, the IC50 in test [2] was 36 nM.
In the case of `OB(O)c1cccc(-c2ccccc2)c1`, the IC50 in test [2] was 130 nM.
For `OB(O)/C=C/c1ccc(-c2ccccc2)cc1`, the IC50 in test [2] stood at 14 nM.
For `N#Cc1cccc(B(O)O)c1`, the inhibition in test [1] was determined as 21%. The IC50 in test [2] was found to be 1600 nM.
As for `OB(O)c1ccccc1` [PHENYLBORONIC ACID], the result in test [1] was inactive. For the same compound, the IC50 in test [2] was determined as 2600 nM.
`OB(O)c1ccccc1-c1ccccc1`: the inhibition in test [1] was found to be 2%. Moreover, the IC50 in test [2] is 110000 nM.
For `OB(O)c1cc2ccccc2s1`, the IC50 at Monoglyceride lipase turned out to be 32000 nM; in test [2], 150 nM.
`OB(O)c1cc2ccccc2o1`: the Activity in test [3] came to 8.4%. Also, the results for the IC50 (on Monoglyceride lipase; in test [2]) were 100000 nM and 330 nM, respectively.
Take `OB(O)c1cccc(C(F)(F)F)c1`: the IC50 on Monoglyceride lipase was 38000 nM; in test [2] it was 80 nM.
Regarding `OB(O)c1ccc(F)cc1`, in test [1], the inhibition worked out at 3%. Further, in test [2], the concentration for half-maximal inhibition (IC50) was determined as 1500 nM.
For `OB(O)c1ccc(F)nc1`, the inhibition in test [1] was 2%. Also, in test [2], the IC50 amounted to 10000 nM.
Regarding `OB(O)c1ccc(-c2ccccc2)cc1` [BIPHENYLBORONIC ACID], the IC50 in test [2] is 21 nM.
Take `COc1ccccc1B(O)O`: in test [1], the inhibition came to 11%. In addition, in test [2], the IC50 is 13000 nM.
Taken in the same sequence, the figures for `OB(O)c1ccccc1F` were 13% and 710 nM.
Taken in the same sequence, the figures for `N#Cc1ccc(B(O)O)cc1` were 36% and 290 nM.
With `CCCCCCCCCc1ccc(B(O)O)cc1`, the IC50 is 7900 nM at Monoglyceride lipase and 9.1 nM in test [2].
As for `O=[N+]([O-])c1ccc(B(O)O)cc1`, the inhibition in test [1] stood at 43%. For the same compound, the 50% inhibitory concentration (IC50) in test [2] is 210 nM.
In the case of `COc1ccc(B(O)O)cc1`, the inhibition in test [1] turned out to be 11%. In addition, in test [2], the half-inhibitory concentration (IC50) worked out at 2000 nM.
For the compound `CCOC(=O)c1cccc(B(O)O)c1`, the inhibition in test [1] was 34%. Moreover, in test [2], the 50% inhibitory concentration (IC50) turned out to be 120 nM.
